Reference: ChEMBL document CHEMBL3616437, “Thiazole compounds with activity against Cryptococcus gattii and Cryptococcus neoformans in vitro” (Eur J Med Chem, 2015)
Converted amounts (≈) assume the structure as drawn.

Key:
Cryptococcus neoformans [1] = assay: Antifungal activity against Cryptococcus neoformans F10 after 48 to 72 hrs by broth microdilution method; assay type: functional
How it was run: (§1)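 CLSI M27-A3 broth microdilution. Isolates subcultured twice on SDA, 48 h at 35°C. Saline suspension adjusted to 70% transmittance at 530 nm, then diluted to 1-5 x10^3 cells/mL in RPMI with L-glutamine, 0.165 M MOPS, pH 7.0. Compounds in DMSO, tested at […]. 35°C for 48-72 h. MIC read visually as the lowest concentration giving an optically clear well.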

Vero = assay: Cytotoxicity against African green monkey Vero cells assessed as cell viability measured after 48 hrs by MTT assay; assay type: cell-based; settings: Chlorocebus sabaeus
How it was run: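 VERO cells in D-MEM with 5% FBS, used up to 20 passages. Seeded 1 x 10^4 cells/well, pre-incubated 24 h at 37°C. Exposed 48 h at 37°C, 5% CO2, to eight nonserial dilutions from 100 to 0.0128 µM, with 0.5% DMSO control. MTT reduction read-out, corrected for background and blank. IC50 reported as median with 95% CI. Triplicate, two independent experiments.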

[2] = system: Cryptococcus gattii species complex; assay: Antifungal activity against Cryptococcus gattii 1913ER after 48 to 72 hrs by broth microdilution method; assay type: functional, Cryptococcus bacillisporus
How it was run: (§2)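 CLSI M27-A3 broth microdilution in RPMI with L-glutamine, buffered to pH 7.0 with 0.165 M MOPS. Colonies grown twice on SDA, 48 h at 35°C. Inoculum set to 70% transmittance at 530 nm, then diluted to 1-5 x10^3 cells/mL. Test agents dissolved in DMSO, serially diluted, tested at 0.1 to 62.5 µM. Plates held at 35°C for 48-72 h. MIC is the lowest concentration giving an optically clear well, read visually against drug-free growth controls.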

Cryptococcus neoformans [3] = assay: Antifungal activity against Cryptococcus neoformans ATCC 24067 after 48 to 72 hrs by broth microdilution method; assay type: functional; how it was run: as §1
[4] = system: Cryptococcus gattii species complex; assay: Antifungal activity against Cryptococcus gattii L24/01 after 48 to 72 hrs by broth microdilution method; assay type: functional, Cryptococcus bacillisporus; how it was run: as §2
Cryptococcus neoformans [5] = assay: Antifungal activity against Cryptococcus neoformans 28JF after 48 to 72 hrs by broth microdilution method; assay type: functional; how it was run: as §1
Cryptococcus neoformans [6] = assay: Antifungal activity against Cryptococcus neoformans 96806 after 48 to 72 hrs by broth microdilution method; assay type: functional; how it was run: as §1
[7] = Cytotoxicity against C57BL/6 mouse peritoneal macrophages assessed as cell viability measured after 48 hrs by MTT assay; assay type: cell-based; settings: C57BL/6, Peritoneal macrophage cell
How it was run: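 Thioglycollate-elicited peritoneal macrophages from male C57BL/6 mice, 6–8 weeks old, in RPMI with 10% FBS. Seeded 1 x 10^5 cells/well, pre-incubated 24 h at 37°C. Exposed 48 h at 37°C, 5% CO2, to eight nonserial dilutions from 100 to 0.0128 µM, with 0.5% DMSO control. MTT read-out, % inhibition versus DMSO control. IC50 reported as median with 95% CI. Triplicate, two independent experiments.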

Cryptococcus neoformans [8] = assay: Antifungal activity against Cryptococcus neoformans VM-MCMMPI after 48 to 72 hrs by broth microdilution method; assay type: functional; how it was run: as §1
[9] = system: Cryptococcus gattii species complex; assay: Antifungal activity against Cryptococcus gattii LMM818 after 48 to 72 hrs by broth microdilution method; assay type: functional, Cryptococcus bacillisporus; how it was run: as §2
[10] = system: Cryptococcus gattii species complex; assay: Antifungal activity against Cryptococcus gattii 135L/03 after 48 to 72 hrs by broth microdilution method; assay type: functional, Cryptococcus bacillisporus; how it was run: as §2
[11] = system: Cryptococcus bacillisporus; assay: Antifungal activity against Cryptococcus gattii ATCC 32608 after 48 to 72 hrs by broth microdilution method; assay type: functional; how it was run: as §2
[12] = Selectivity index, ratio of IC50 for African green monkey Vero cells to MIC for Cryptococcus neoformans ATCC 24067; assay type: toxicity, cell-based
[13] = system: Cryptococcus gattii species complex; assay: Antifungal activity against Cryptococcus gattii 196L/03 after 48 to 72 hrs by broth microdilution method; assay type: functional, Cryptococcus bacillisporus; how it was run: as §2
[14] = system: Cryptococcus gattii species complex; assay: Antifungal activity against Cryptococcus gattii 547/OTTI-97-PI-10 after 48 to 72 hrs by broth microdilution method; assay type: functional, Cryptococcus bacillisporus; how it was run: as §2
[15] = system: Cryptococcus gattii species complex; assay: Antifungal activity against Cryptococcus gattii L28/02 after 48 to 72 hrs by broth microdilution method; assay type: functional, Cryptococcus bacillisporus; how it was run: as §2
[16] = Selectivity index, ratio of IC50 for C57BL/6 mouse peritoneal macrophages to MIC for Cryptococcus neoformans ATCC 24067
How it was run: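 SI = IC50/MIC. Thioglycollate-elicited peritoneal macrophages from C57BL/6 mice are seeded at 1 x 10^5/well. They are exposed for 48 h at 37°C to eight concentrations from 100 to 0.0128 µM. Viability read by MTT versus 0.5% DMSO control, triplicate in two experiments.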

Cryptococcus neoformans [17] = assay: Antifungal activity against Cryptococcus neoformans 5396 after 48 to 72 hrs by broth microdilution method; assay type: functional; how it was run: as §1
[18] = system: Cryptococcus gattii species complex; assay: Antifungal activity against Cryptococcus gattii ICB181 after 48 to 72 hrs by broth microdilution method; assay type: functional, Cryptococcus bacillisporus; how it was run: as §2
Cryptococcus neoformans [19] = assay: Antifungal activity against Cryptococcus neoformans 27JF after 48 to 72 hrs by broth microdilution method; assay type: functional; how it was run: as §1
[20] = system: Cryptococcus gattii species complex; assay: Antifungal activity against Cryptococcus gattii 23/10993 after 48 to 72 hrs by broth microdilution method; assay type: functional, Cryptococcus bacillisporus; how it was run: as §2
Cryptococcus neoformans [21] = assay: Antifungal activity against Cryptococcus neoformans ATCC 62066 after 48 to 72 hrs by broth microdilution method; assay type: functional
Cryptococcus neoformans [22] = assay: Antifungal activity against Cryptococcus neoformans LMM820 after 48 to 72 hrs by broth microdilution method; assay type: functional; how it was run: as §1
Cryptococcus neoformans [23] = assay: Antifungal activity against Cryptococcus neoformans ATCC 28957 after 48 to 72 hrs by broth microdilution method; assay type: functional; how it was run: as §1
[24] = system: Cryptococcus gattii species complex; assay: Antifungal activity against Cryptococcus gattii L27/01 after 48 to 72 hrs by broth microdilution method; assay type: functional, Cryptococcus bacillisporus; how it was run: as §2
Cryptococcus neoformans [25] = assay: Antifungal activity against Cryptococcus neoformans WP after 48 to 72 hrs by broth microdilution method; assay type: functional; how it was run: as §1
Cryptococcus neoformans [26] = assay: Antifungal activity against Cryptococcus neoformans CN31 after 48 to 72 hrs by broth microdilution method; assay type: functional; how it was run: as §1

Structure (SMILES): OC(Cn1cncn1)(Cn1cncn1)c1ccc(F)cc1F [FLUCONAZOLE]
- MFC (Cryptococcus neoformans [1]): > 62.5 µM
- MIC (Cryptococcus neoformans [1]): 10.4 µM (≈ 3.19 µg/mL)
- IC50 (Vero): > 100 µM
- MFC [2]: > 62.5 µM
- MIC [2]: 13 µM (≈ 3.98 µg/mL)
- MIC (Cryptococcus neoformans [3]): 7.8 µM (≈ 2.39 µg/mL)
- MFC [4]: > 62.5 µM
- MIC [4]: 13 µM (≈ 3.98 µg/mL)
- MFC (Cryptococcus neoformans [5]): > 62.6 µM
- MIC (Cryptococcus neoformans [5]): 7.8 µM (≈ 2.39 µg/mL)
- MFC (Cryptococcus neoformans [6]): > 62.5 µM
- MIC (Cryptococcus neoformans [6]): 31.2 µM (≈ 9.56 µg/mL)
- IC50 [7]: > 100 µM
- MFC (Cryptococcus neoformans [8]): 15.6 µM (≈ 4.78 µg/mL)
- MIC (Cryptococcus neoformans [8]): 11.7 µM (≈ 3.58 µg/mL)
- MFC [9]: > 62.5 µM
- MIC [9]: 20.8 µM (≈ 6.37 µg/mL)
- MFC [10]: 31.3 µM (≈ 9.59 µg/mL)
- MIC [10]: 7.8 µM (≈ 2.39 µg/mL)
- MFC [11]: 62.5 µM (≈ 19.1 µg/mL)
- MIC [11]: 13 µM (≈ 3.98 µg/mL)
- selectivity ratio [12]: 15.7
- MFC [13]: > 62.5 µM
- MIC [13]: 26 µM (≈ 7.96 µg/mL)
- MFC [14]: > 62.5 µM
- MIC [14]: 13 µM (≈ 3.98 µg/mL)
- MFC [15]: > 62.5 µM
- MIC [15]: 26 µM (≈ 7.96 µg/mL)
- Ratio [16]: 15.74
- MFC (Cryptococcus neoformans [17]): 62.5 µM (≈ 19.1 µg/mL)
- MIC (Cryptococcus neoformans [17]): 23.4 µM (≈ 7.17 µg/mL)
- MFC [18]: 62.5 µM (≈ 19.1 µg/mL)
- MIC [18]: 10.4 µM (≈ 3.19 µg/mL)
- MFC (Cryptococcus neoformans [19]): > 62.5 µM
- MIC (Cryptococcus neoformans [19]): 10.4 µM (≈ 3.19 µg/mL)
- MFC [20]: > 62.5 µM
- MIC [20]: 13 µM (≈ 3.98 µg/mL)
- MFC (Cryptococcus neoformans [21]): > 62.5 µM
- MIC (Cryptococcus neoformans [21]): 13 µM (≈ 3.98 µg/mL)
- MFC (Cryptococcus neoformans [22]): 62.5 µM (≈ 19.1 µg/mL)
- MIC (Cryptococcus neoformans [22]): 13 µM (≈ 3.98 µg/mL)
- MFC (Cryptococcus neoformans [23]): 62.5 µM (≈ 19.1 µg/mL)
- MIC (Cryptococcus neoformans [23]): 3.2 µM (≈ 0.98 µg/mL)
- MFC [24]: > 62.5 µM
- MIC [24]: 41.7 µM (≈ 12.8 µg/mL)
- MFC (Cryptococcus neoformans [25]): > 62.5 µM
- MIC (Cryptococcus neoformans [25]): 15.6 µM (≈ 4.78 µg/mL)
- MFC (Cryptococcus neoformans [26]): 31.2 µM (≈ 9.57 µg/mL)
- MIC (Cryptococcus neoformans [26]): 6.5 µM (≈ 1.99 µg/mL)

Structure (SMILES): C[C@@H]1[C@H](O)[C@@H](C)/C=C/C=C/C=C/C=C/C=C/C=C/C=C/[C@H](O[C@@H]2O[C@H](C)[C@@H](O)[C@H](N)[C@@H]2O)C[C@@H]2O[C@](O)(C[C@@H](O)C[C@@H](O)[C@H](O)CC[C@@H](O)C[C@@H](O)CC(=O)O[C@H]1C)C[C@H](O)[C@H]2C(=O)O [AMPHOTERICIN B]
- MFC (Cryptococcus neoformans [1]): 0.11 µM (≈ 0.102 µg/mL)
- MIC (Cryptococcus neoformans [1]): 0.06 µM (≈ 0.0554 µg/mL)
- IC50 (Vero): > 100 µM
- MFC [2]: 0.1 µM (≈ 0.0924 µg/mL)
- MIC [2]: 0.08 µM (≈ 0.0739 µg/mL)
- MIC (Cryptococcus neoformans [3]): 0.09 µM (≈ 0.0832 µg/mL)
- MFC [4]: 0.1 µM (≈ 0.0924 µg/mL)
- MIC [4]: 0.04 µM (≈ 0.037 µg/mL)
- MFC (Cryptococcus neoformans [5]): 0.22 µM (≈ 0.203 µg/mL)
- MIC (Cryptococcus neoformans [5]): 0.11 µM (≈ 0.102 µg/mL)
- MFC (Cryptococcus neoformans [6]): 0.45 µM (≈ 0.416 µg/mL)
- MIC (Cryptococcus neoformans [6]): 0.09 µM (≈ 0.0832 µg/mL)
- IC50 [7]: 53.4 µM
- MFC (Cryptococcus neoformans [8]): 0.22 µM (≈ 0.203 µg/mL)
- MIC (Cryptococcus neoformans [8]): 0.07 µM (≈ 0.0647 µg/mL)
- MFC [9]: 0.2 µM (≈ 0.185 µg/mL)
- MIC [9]: 0.14 µM (≈ 0.129 µg/mL)
- MFC [10]: 0.5 µM (≈ 0.462 µg/mL)
- MIC [10]: 0.14 µM (≈ 0.129 µg/mL)
- MFC [11]: 0.9 µM (≈ 0.832 µg/mL)
- MIC [11]: 0.14 µM (≈ 0.129 µg/mL)
- selectivity ratio [12]: 206
- MFC [13]: 0.2 µM (≈ 0.185 µg/mL)
- MIC [13]: 0.04 µM (≈ 0.037 µg/mL)
- MFC [14]: 0.1 µM (≈ 0.0924 µg/mL)
- MIC [14]: 0.04 µM (≈ 0.037 µg/mL)
- MFC [15]: 0.1 µM (≈ 0.0924 µg/mL)
- MIC [15]: 0.08 µM (≈ 0.0739 µg/mL)
- Ratio [16]: 109.81
- MFC (Cryptococcus neoformans [17]): 0.11 µM (≈ 0.102 µg/mL)
- MIC (Cryptococcus neoformans [17]): 0.06 µM (≈ 0.0554 µg/mL)
- MFC [18]: 0.9 µM (≈ 0.832 µg/mL)
- MIC [18]: 0.12 µM (≈ 0.111 µg/mL)
- MFC (Cryptococcus neoformans [19]): 0.45 µM (≈ 0.416 µg/mL)
- MIC (Cryptococcus neoformans [19]): 0.07 µM (≈ 0.0647 µg/mL)
- MFC [20]: 0.1 µM (≈ 0.0924 µg/mL)
- MIC [20]: 0.08 µM (≈ 0.0739 µg/mL)
- MFC (Cryptococcus neoformans [21]): 0.22 µM (≈ 0.203 µg/mL)
- MIC (Cryptococcus neoformans [21]): 0.03 µM (≈ 0.0277 µg/mL)
- MFC (Cryptococcus neoformans [22]): 0.22 µM (≈ 0.203 µg/mL)
- MIC (Cryptococcus neoformans [22]): 0.06 µM (≈ 0.0554 µg/mL)
- MFC (Cryptococcus neoformans [23]): 0.22 µM (≈ 0.203 µg/mL)
- MIC (Cryptococcus neoformans [23]): 0.04 µM (≈ 0.037 µg/mL)
- MFC [24]: 0.1 µM (≈ 0.0924 µg/mL)
- MIC [24]: 0.08 µM (≈ 0.0739 µg/mL)
- MFC (Cryptococcus neoformans [25]): 0.22 µM (≈ 0.203 µg/mL)
- MIC (Cryptococcus neoformans [25]): 0.09 µM (≈ 0.0832 µg/mL)
- MFC (Cryptococcus neoformans [26]): 0.45 µM (≈ 0.416 µg/mL)
- MIC (Cryptococcus neoformans [26]): 0.08 µM (≈ 0.0739 µg/mL)
